Laboratory results taken from ChEMBL document CHEMBL3232818, “Imidazole-derived 2-[N-carbamoylmethyl-alkylamino]acetic acids, substrate-dependent modulators of insulin-degrading enzyme in amyloid-β hydrolysis” (Eur J Med Chem, 2014).
pIC50: −log10 of the molar value. Converted amounts (≈) assume the structure as drawn. The source made the active and inactive calls. The rule behind the calls is not given here.

What was measured:
[1] = system: Plasma; assay: Prodrug conversion in mouse plasma assessed as half life of BDM43079 formation at 10 uM by LC-MS/MS analysis; format: ADME, cell-free
[2] = molecular target: T1, Insulin-degrading enzyme (Mus musculus) (UniProt Q9JHR7); assay: Inhibition of IDE in mouse Min6 cells assessed as effect on 2.8 mM of glucose-induced insulin secretion at 10 uM after 24 hrs by ELISA; format: cell-based
T1 sequence (whole entry): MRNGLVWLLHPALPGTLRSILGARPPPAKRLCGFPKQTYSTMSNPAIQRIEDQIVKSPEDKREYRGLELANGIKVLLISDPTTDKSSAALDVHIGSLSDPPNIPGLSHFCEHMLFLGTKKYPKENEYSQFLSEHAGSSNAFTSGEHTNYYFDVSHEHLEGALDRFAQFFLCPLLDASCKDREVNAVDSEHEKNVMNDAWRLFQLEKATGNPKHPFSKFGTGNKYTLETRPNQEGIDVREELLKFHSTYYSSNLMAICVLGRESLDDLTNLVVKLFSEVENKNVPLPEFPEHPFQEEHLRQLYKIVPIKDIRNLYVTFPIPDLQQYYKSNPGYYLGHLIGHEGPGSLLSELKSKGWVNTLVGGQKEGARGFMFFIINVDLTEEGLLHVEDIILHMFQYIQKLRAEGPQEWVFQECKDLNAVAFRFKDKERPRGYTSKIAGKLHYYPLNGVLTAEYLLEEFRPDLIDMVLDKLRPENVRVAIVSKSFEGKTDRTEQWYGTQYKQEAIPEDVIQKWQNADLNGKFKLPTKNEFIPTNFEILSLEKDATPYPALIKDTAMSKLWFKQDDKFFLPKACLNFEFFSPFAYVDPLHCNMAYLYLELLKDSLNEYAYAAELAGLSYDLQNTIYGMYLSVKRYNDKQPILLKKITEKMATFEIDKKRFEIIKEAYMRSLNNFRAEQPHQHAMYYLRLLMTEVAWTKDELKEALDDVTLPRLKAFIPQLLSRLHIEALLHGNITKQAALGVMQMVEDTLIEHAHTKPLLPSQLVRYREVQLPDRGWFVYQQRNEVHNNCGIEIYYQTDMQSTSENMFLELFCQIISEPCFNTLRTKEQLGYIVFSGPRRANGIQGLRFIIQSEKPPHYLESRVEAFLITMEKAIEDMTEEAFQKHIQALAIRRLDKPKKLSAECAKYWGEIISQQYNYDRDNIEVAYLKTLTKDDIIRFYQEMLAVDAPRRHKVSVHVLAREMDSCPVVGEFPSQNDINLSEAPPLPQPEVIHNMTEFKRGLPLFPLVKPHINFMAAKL

[3] = Solubility of the compound in PBS at pH 7.4; format: physicochemical
[4] = molecular target: T1, Insulin-degrading enzyme (Mus musculus); assay: Inhibition of IDE in mouse Min6 cells assessed as effect on 11 mM of glucose-induced insulin secretion at 10 uM after 24 hrs by ELISA; format: cell-based
[5] = Apparent permeability across human Caco2 cells at 10 uM after 1 hr by LC-MS/MS analysis; format: ADME, cell-based; details: Caco-2
[6] = molecular target: Insulin-degrading enzyme (Homo sapiens) (UniProt P14735); assay: Inhibition of IDE in immortalized human hepatocytes assessed as effect on insulin-induced PEPCK mRNA expression at 10 uM after 24 hrs by quantitative RT-PCR analysis; format: cell-based; set-up: scale not given: the % may be the effect or the level left; details: Hepatocyte
[7] = molecular target: T2, Insulin-degrading enzyme (Homo sapiens, UniProt P14735); assay: Inhibition of human recombinant IDE-mediated amyloid beta (16 to 23) hydrolysis using ATTO 655-Cys-Lys-Leu-Val-Phe-Phe-Ala-Glu-Asp-Trp as substrate preincubated for 10 mins measured after 30 mins by spectrophotometer analysis
T2 sequence (P14735 whole entry): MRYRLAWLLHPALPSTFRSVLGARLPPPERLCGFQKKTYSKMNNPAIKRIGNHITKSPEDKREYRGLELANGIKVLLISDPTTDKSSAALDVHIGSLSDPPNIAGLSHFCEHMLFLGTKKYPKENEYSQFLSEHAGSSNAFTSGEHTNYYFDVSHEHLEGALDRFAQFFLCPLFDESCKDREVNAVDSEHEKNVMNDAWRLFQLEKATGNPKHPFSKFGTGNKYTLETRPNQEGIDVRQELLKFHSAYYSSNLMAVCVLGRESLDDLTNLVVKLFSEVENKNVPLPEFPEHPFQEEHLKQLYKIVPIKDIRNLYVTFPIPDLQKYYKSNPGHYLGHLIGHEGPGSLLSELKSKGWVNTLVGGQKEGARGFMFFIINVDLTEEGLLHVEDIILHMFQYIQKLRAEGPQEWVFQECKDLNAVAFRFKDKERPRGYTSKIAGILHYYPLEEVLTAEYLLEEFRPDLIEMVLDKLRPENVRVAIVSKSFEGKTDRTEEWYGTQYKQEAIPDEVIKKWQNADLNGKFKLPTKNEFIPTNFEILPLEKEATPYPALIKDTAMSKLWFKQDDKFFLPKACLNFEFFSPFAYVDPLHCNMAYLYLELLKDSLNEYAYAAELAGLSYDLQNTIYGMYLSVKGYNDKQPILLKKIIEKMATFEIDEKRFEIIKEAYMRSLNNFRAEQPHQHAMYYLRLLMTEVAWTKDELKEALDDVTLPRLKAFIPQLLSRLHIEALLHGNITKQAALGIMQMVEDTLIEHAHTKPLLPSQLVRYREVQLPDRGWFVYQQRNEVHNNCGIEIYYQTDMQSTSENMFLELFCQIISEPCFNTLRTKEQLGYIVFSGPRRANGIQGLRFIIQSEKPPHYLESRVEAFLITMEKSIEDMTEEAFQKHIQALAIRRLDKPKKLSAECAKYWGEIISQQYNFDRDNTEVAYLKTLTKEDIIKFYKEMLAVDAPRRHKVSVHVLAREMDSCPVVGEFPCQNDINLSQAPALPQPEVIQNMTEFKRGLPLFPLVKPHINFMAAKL

[8] = molecular target: Insulin-degrading enzyme (Homo sapiens) (UniProt P14735); assay: Inhibition of human recombinant IDE-mediated insulin hydrolysis assessed as residual insulin level at 100 uM preincubated for 10 mins measured after 30 mins by spectrophotometer analysis
[9] = molecular target: T1, Insulin-degrading enzyme (Mus musculus); assay: Inhibition of IDE in mouse Min6 cells assessed as effect on 20 mM of glucose-induced insulin secretion at 10 uM after 24 hrs by ELISA; format: cell-based
[10] = molecular target: Insulin-degrading enzyme (Homo sapiens) (UniProt P14735); assay: Inhibition of IDE in human SH-SY5Y cells expressing human APP751 with Swedish mutant/human […] assessed as effect on CTFs level after 24 to 48 hrs by Western blot
[11] = molecular target: Insulin-degrading enzyme (Homo sapiens) (UniProt P14735); assay: Inhibition of IDE in human SH-SY5Y cells expressing human APP751 with Swedish mutant/human […] assessed as increase of amyloid beta (1 to 40) level after 24 to 48 hrs by ELISA; format: cell-based
How it was run: (§1)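 SH-SY5Y APPswe and APPwt lines kept in DMEM with 10% fetal calf serum, 2 mM L-glutamine, 5% CO2, 37 °C. Seeded at 1.94 10^5 cells/well and treated 24 h later with vehicle or drug at 0.1 or 10 μM (from 10 mM DMSO stock) for 24 h and 48 h. Medium cleared by centrifugation and assayed by ELISA. Aβ1-42 used 100 μL of medium undiluted; Aβ1-40 used 10 μL diluted 1:10. Duplicates in three independent experiments, normalized to untreated cells.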

[12] = Prodrug conversion in IHH cell culture medium assessed as half life of BDM43079 formation at 10 uM by LC-MS/MS analysis; format: ADME, cell-based; details: human, hh
How it was run: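 Conversion to the active acid followed in William's E medium with 10% fetal calf serum.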

[13] = molecular target: Insulin-degrading enzyme (Homo sapiens) (UniProt P14735); assay: Inhibition of IDE in human SH-SY5Y cells expressing human APP751 with Swedish mutant/human […] assessed as effect on APP holoproteins level after 24 to 48 hrs by Western blot
[14] = molecular target: Insulin-degrading enzyme (Homo sapiens) (UniProt P14735); assay: Inhibition of IDE in human SH-SY5Y cells expressing human APP751 with Swedish mutant/human […] assessed as increase of amyloid beta (1 to 42) level after 24 to 48 hrs by ELISA; format: cell-based; how it was run: as §1
[15] = PBS-octanol partition coefficient, log D of the compound; format: physicochemical

Row | Structure (SMILES) | t1/2 [1] [min] | Activity [2] [µg/L] | solubility [3] [µM] | Activity [4] [µg/L] | Papp at 1 h, 10 µM [5] [nm/s] | Activity [6] [%] | pIC50 [7] | Activity [8] [%] | Activity [9] [µg/L] | inhibition [10] | inhibition [11] | t1/2 [12] [h] | inhibition [13] | inhibition [14] | logD [15]
1 | CNC(=O)[C@H](Cc1c[nH]cn1)NC(=O)CN(CCCc1ccccc1)CC(=O)OC | 6 | 21.2 | 74 (≈ 30.7 µg/mL) | 78.8 | 2 | 62 | < 4.00 | 50 | 132 | inactive | Dose-dependent effect | 11.3 | inactive | Dose-dependent effect | 1.1
2 | COC(=O)[C@H](Cc1c[nH]cn1)NC(=O)CN(CC(=O)O)C(=O)c1ccccc1 |  |  |  |  |  |  | < 4.00 |  |  |  |  |  |  |  | 
3 | COC(=O)[C@H](Cc1ccccc1)NC(=O)CN(CC(=O)O)Cc1ccccc1 |  |  |  |  |  |  | < 4.00 |  |  |  |  |  |  |  | 
